From the RNAGym collection of RNA variant scans (doi:10.1002/anie.201605470)

B1: Osa-1-4 twister ribozyme (parent)
chain: CCGCCUAACACUGCCAAUGCCGGUCCCAAGCCCGGAUAAAAGUGGAGGGGGCGG

Variants of: B1
Assay: self-cleavage, relative activity (ratio to wild type); higher = more cleavage; co-transcriptional
How it was run: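 A DNA template for a 54-nucleotide Oryza sativa twister ribozyme was synthesised with 97 % wild-type base and 1 % of each other base at the 48 positions downstream of the cleavage site. It was transcribed in vitro for 2 h at 37 °C, allowing co-transcriptional self-cleavage, then reverse-transcribed with a template-switching oligonucleotide, PCR-amplified and deep-sequenced. Cleavage status was scored from reads with or without upstream sequence. Relative activity is fraction cleaved normalised to wild type.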

Row | Variant | self-cleavage
1 | CCGCCUAACACUGCCAAUGCCCAUCCCAAGCCCGGAUAAAAGUGGAGGGGGCGG [G22C G23A] | 0.06
2 | CCGCCUAACACUGCCAAUGCCCGGCCCAAGCCCGGAUAAAAGUGGAGGGGGCGG [G22C U24G] | 0.03
3 | CCGCCUAACACUGCCAAUGCCCGCCCCAAGCCCGGAUAAAAGUGGAGGGGGCGG [G22C U24C] | 0.03
4 | CCGCCUAACACUGCCAAUGCCCGACCCAAGCCCGGAUAAAAGUGGAGGGGGCGG [G22C U24A] | 0.04
5 | CCGCCUAACACUGCCAAUGCCUGUCCCAAGCCCUGAUAAAAGUGGAGGGGGCGG [G22U G34U] | 0.79
6 | CCGCCUAACACUGCCAAUGCCUGUCCCAAGCCCAGAUAAAAGUGGAGGGGGCGG [G22U G34A] | 0.19
7 | CCGCCUAACACUGCCAAUGCCUGUCCCAAGCCCCGAUAAAAGUGGAGGGGGCGG [G22U G34C] | 0.4
8 | CCGCCUAACACAGCCAAUGCCCGUCCCAAGCCCGGAUAAAAGUGGAGGGGGCGG [G22C U12A] | 0.05
9 | CCGCCUAACACGGCCAAUGCCCGUCCCAAGCCCGGAUAAAAGUGGAGGGGGCGG [G22C U12G] | 0.03
10 | CCGCCUAACACCGCCAAUGCCCGUCCCAAGCCCGGAUAAAAGUGGAGGGGGCGG [G22C U12C] | 0.07
11 | CCGCCUAACACUGCCAAUGCCCGUCCCAAGCCCGGAUAAAAGUGAAGGGGGCGG [G22C G45A] | 0.03
12 | CCGCCUAACACUGCCAAUGCCCGUCCCAAGCCCGGAUAAAAGUGCAGGGGGCGG [G22C G45C] | 0.02
13 | CCGCCUAACACUGCCAAUGCCCGUCCCAAGCCCGGAUAAAAGUGUAGGGGGCGG [G22C G45U] | 0.03
14 | CCGCCUAACACUGCCAAUGCCUGUCCCAAGCCCGGAUAAAAGUGGAGCGGGCGG [G22U G48C] | 0.06
15 | CCGCCUAACACUGCCAAUGCCUGUCCCAAGCCCGGAUAAAAGUGGAGUGGGCGG [G22U G48U] | 0.05
16 | CCGCCUAACACUGCCAAUGCCUGUCCCAAGCCCGGAUAAAAGUGGAGAGGGCGG [G22U G48A] | 0.04
17 | CCGCCUAACACUGCCAAUGCCUGUCCCAAGCCCGGAUAAAAGUGGACGGGGCGG [G22U G47C] | 0.05
18 | CCGCCUAACACUGCCAAUGCCUGUCCCAAGCCCGGAUAAAAGUGGAAGGGGCGG [G22U G47A] | 0.07
19 | CCGCCUAACACUGCCAAUGCCUGUCCCAAGCCCGGAUAAAAGUGGAUGGGGCGG [G22U G47U] | 0.07
20 | CCGCCUAACACUGCCAAUGCCCGUCCCAAGCCCGGAUAAAAUUGGAGGGGGCGG [G22C G42U] | 0.02
21 | CCGCCUAACACUGCCAAUGCCCGUCCCAAGCCCGGAUAAAAAUGGAGGGGGCGG [G22C G42A] | 0.03
22 | CCGCCUAACACUGCCAAUGCCCGUCCCAAGCCCGGAUAAAACUGGAGGGGGCGG [G22C G42C] | 0.04
23 | CCGCCUAACACUGCCAAUGCCCGUCCCAAGCCCCGAUAAAAGUGGAGGGGGCGG [G22C G34C] | 0.05
24 | CCGCCUAACACUGCCAAUGCCCGUCCCAAGCCCAGAUAAAAGUGGAGGGGGCGG [G22C G34A] | 0.05
25 | CCGCCUAACACUGCCAAUGCCCGUCCCAAGCCCUGAUAAAAGUGGAGGGGGCGG [G22C G34U] | 0.05

Row | Variant | self-cleavage
26 | CCGCCUAACACUGCCAAUGCCUGUCCCAAGCCCGGAUAAAAAUGGAGGGGGCGG [G22U G42A] | 0.08
27 | CCGCCUAACACUGCCAAUGCCUGUCCCAAGCCCGGAUAAAACUGGAGGGGGCGG [G22U G42C] | 0.07
28 | CCGCCUAACACUGCCAAUGCCUGUCCCAAGCCCGGAUAAAAUUGGAGGGGGCGG [G22U G42U] | 0.05
29 | CCGCCUAACACUGCCAAUGCCUGUCCCAAGCCCGGAUAAAAGUGGAGGCGGCGG [G22U G49C] | 0.05
30 | CCGCCUAACACUGCCAAUGCCUGUCCCAAGCCCGGAUAAAAGUGGAGGAGGCGG [G22U G49A] | 0.07
31 | CCGCCUAACACUGCCAAUGCCUGUCCCAAGCCCGGAUAAAAGUGGAGGUGGCGG [G22U G49U] | 0.05
32 | CCGCCUAACACUGCCAAUGCCCGUCCCAAGCCCGGAUAAAAGUGGAUGGGGCGG [G22C G47U] | 0.04
33 | CCGCCUAACACUGCCAAUGCCCGUCCCAAGCCCGGAUAAAAGUGGAAGGGGCGG [G22C G47A] | 0.03
34 | CCGCCUAACACUGCCAAUGCCCGUCCCAAGCCCGGAUAAAAGUGGACGGGGCGG [G22C G47C] | 0.02
35 | CCGCCUAACACUGCCAAUGCCCGUCCCAAGCCCGGAUAAAAGUGGAGAGGGCGG [G22C G48A] | 0.02
36 | CCGCCUAACACUGCCAAUGCCCGUCCCAAGCCCGGAUAAAAGUGGAGCGGGCGG [G22C G48C] | 0.02
37 | CCGCCUAACACUGCCAAUGCCCGUCCCAAGCCCGGAUAAAAGUGGAGUGGGCGG [G22C G48U] | 0.02
38 | CCGCCUAACACUGCCAAUGCCCGUCCCAAGCCCGGAGAAAAGUGGAGGGGGCGG [G22C U37G] | 0.17
39 | CCGCCUAACACUGCCAAUGCCCGUCCCAAGCCCGGACAAAAGUGGAGGGGGCGG [G22C U37C] | 0.14
40 | CCGCCUAACACUGCCAAUGCCCGUCCCAAGCCCGGAAAAAAGUGGAGGGGGCGG [G22C U37A] | 0.14
41 | CCGCCUAACACUGCCAAUGCCCGUCCCAAGCCCGGAUAAAAGUGGAGGGGGCGC [G22C G54C] | 0.15
42 | CCGCCUAACACUGCCAAUGCCCGUCCCAAGCCCGGAUAAAAGUGGAGGGGGCGU [G22C G54U] | 0.16
43 | CCGCCUAACACUGCCAAUGCCCGUCCCAAGCCCGGAUAAAAGUGGAGGGGGCGA [G22C G54A] | 0.08
44 | CCGCCUAACACUGCCAAUGCCCGUCCCAAGCCCGGAUAAAAGUGGAGGCGGCGG [G22C G49C] | 0.03
45 | CCGCCUAACACUGCCAAUGCCCGUCCCAAGCCCGGAUAAAAGUGGAGGUGGCGG [G22C G49U] | 0.03
46 | CCGCCUAACACUGCCAAUGCCCGUCCCAAGCCCGGAUAAAAGUGGAGGAGGCGG [G22C G49A] | 0.03
47 | CCGCCUAACACUGCCAAUGCCUGUCCCAAGCCCGGAUAAAAGUCGAGGGGGCGG [G22U G44C] | 0.81
48 | CCGCCUAACACUGCCAAUGCCUGUCCCAAGCCCGGAUAAAAGUUGAGGGGGCGG [G22U G44U] | 0.47
49 | CCGCCUAACACUGCCAAUGCCUGUCCCAAGCCCGGAUAAAAGUAGAGGGGGCGG [G22U G44A] | 0.72
